Most compounds without a hit are left out; they make up all but 1.2% or so of the library.
procasp7 counter: counter-screen for procaspase-3 activators: activators of human procaspase-7. P55210. recombinant procaspase-7, Ac-DEVD-pNA absorbance 405 nm; D23A/D198A/D206A triple mutant, cannot self-cleave; scale: DMSO 0, 5 µM enzyme 100. activation, % at 8.5 µM. hit rate 0.093% among 330,000. AID 463210;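 active = percent activation above the screen-wide mean plus 3 SD, cut at about 25% in these data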
Target sequence (P55210 whole entry D23A/D198A/D206A): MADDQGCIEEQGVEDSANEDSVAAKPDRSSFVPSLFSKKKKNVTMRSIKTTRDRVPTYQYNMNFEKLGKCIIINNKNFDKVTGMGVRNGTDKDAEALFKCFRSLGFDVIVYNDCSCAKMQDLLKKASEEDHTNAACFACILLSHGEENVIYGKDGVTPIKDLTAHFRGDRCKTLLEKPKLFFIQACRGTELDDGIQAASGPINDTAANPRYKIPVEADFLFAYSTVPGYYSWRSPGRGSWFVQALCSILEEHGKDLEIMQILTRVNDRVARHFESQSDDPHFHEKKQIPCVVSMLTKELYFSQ
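Assay system: Uncleavable procaspase-7 mutant enzyme / Input: 2 µM procaspase-7 mutant as dispensed / Dosing: single nominal 8.5 µM compound dose, 0.8% DMSO final / Timing: 1 h enzyme–compound preincubation and 2 h substrate reaction, both 25 °C / Detection: p-Nitroaniline absorbance at 405 nm, read at 0 and 120 min / Replication: singlicate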
bovine MsrA act: bovine methionine sulfoxide reductase A activation | purified bovine MsrA, absorbance read-out | activation, % at 10.6 µM | hit rate 0.3% among 360,000 | AID 602163; in the data active = activation above about 7.5%
procasp3 activ: activates human procaspase-3 | P42574 | recombinant procaspase-3 D3A, Ac-DEVD-pNA absorbance 405 nm | activation, % at 8.5 µM | hit rate 0.11% among 330,000 | AID 463141;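 active = activation above the mean of all tested compounds plus 3 SD, cut at about 21% in these data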
Target sequence (P42574 whole entry D9A/D28A/D175A): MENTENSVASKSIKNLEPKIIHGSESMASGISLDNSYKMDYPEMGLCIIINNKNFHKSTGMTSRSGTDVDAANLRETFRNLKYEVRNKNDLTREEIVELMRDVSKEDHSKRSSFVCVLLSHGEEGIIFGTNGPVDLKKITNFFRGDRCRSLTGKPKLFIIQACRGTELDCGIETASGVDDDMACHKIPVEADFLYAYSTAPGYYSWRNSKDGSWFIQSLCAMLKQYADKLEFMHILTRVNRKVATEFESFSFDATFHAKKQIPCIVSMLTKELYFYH
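Test system: Procaspase-3 D3A mutant; medium: Zinc-free HEPES/NaCl buffer with 0.01% Triton X-100 at pH 7.4; reagent: DEVD-pNA substrate; doses: one concentration, 8.5 µM nominal, 0.8% DMSO; times: 1 h preincubation plus 2 h reaction at 25 °C; signal: Epi-absorbance at 405 nm of released p-nitroaniline, 0 and 120 min; replicates: singlicate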
MsrA inhibitor: bovine MsrA inhibition | purified bovine MsrA, absorbance read-out | inhibition, % at 15.5 µM | hit rate 0.75% among 360,000 | AID 651718; in the data active = inhibition above about 4.5%
MsrA act confirm: bovine methionine sulfoxide reductase A activation confirmed; purified bovine MsrA, absorbance read-out; activation, % at 10.6 µM; shares compounds with bovine MsrA act; hit rate 12% among 1,000; in the data active = activation above about 4%;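 also: enzyme coupled to thioredoxin and thioredoxin reductase with NADPH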
Each line names hits and unclear results; the compound was inactive in the other large screens (follow-up assays come after a bar, where shown); ! = not active in a repeat.

CC(C)N(C(=O)CSc1ncnc2sc(-c3ccccc3)cc12)C(C)C	bovine MsrA act 9.1 | MsrA act confirm inactive
COc1ccc(-c2nc(=S)[nH][nH]2)cc1OC	bovine MsrA act 10.4 | MsrA act confirm inactive
Cc1ccc(S(=O)(=O)N(CC(=O)Nc2ccccc2C(=O)O)c2ccccc2)cc1	bovine MsrA act 7.8 | MsrA act confirm inactive
Cc1ccc(OCC(=O)N/N=C\c2c(C)[nH]n(-c3ccccc3)c2=O)c([N+](=O)[O-])c1	bovine MsrA act 11 | MsrA act confirm inactive
COC(=O)Cc1nnn2c1[C@@H](C)[C@@H](c1ccccc1Br)OC[C@@H]2c1ccccc1	none (no result: procasp7 counter, bovine MsrA act, procasp3 activ)
O=C(CSc1ncnc2c1oc1ccccc12)Nc1cccc(Cl)c1	none
CCc1cc2c(nc1CC)CCCN2S(=O)(=O)c1ccccc1	none (no result: procasp7 counter, bovine MsrA act, procasp3 activ)
S=c1[nH]nc(Nc2cccc3ccccc23)s1	bovine MsrA act 8.8 | MsrA act confirm inactive
CC(=O)Nc1ccc(S(=O)(=O)NC2=C(N3CCN(Cc4ccccc4)CC3)C(=O)c3ccccc3C2=O)cc1	bovine MsrA act 8.1! | MsrA act confirm inactive
COc1cccc(C(c2sc3ncnn3c2O)N2CCc3ccccc3C2)c1 (stereo not given)	none
O=C(Nc1ccc(F)cc1)N1CCN(c2nc3ccccc3s2)CC1	bovine MsrA act 8.0 | MsrA act confirm inactive
CN(C)c1ccc(C=c2c3cc(O)ccc3n3c2cc(-c2ccccc2)[n+]3C)cc1	bovine MsrA act 17 (no result: procasp7 counter, procasp3 activ) | MsrA act confirm 8.1
COc1ccc(/C=N/Nc2nnc(C)n2N)cc1OC	bovine MsrA act 9.0 | MsrA act confirm inactive
OCc1ccccc1CNCc1ccccc1	none
O=c1c2ccccc2sn1-c1ccc(F)cc1	bovine MsrA act 12 | MsrA act confirm 8.3
COc1ccc(C(=O)N/C(=C\c2cn(S(=O)(=O)N(C)C)c3ccccc23)C(=O)NCCN2CCOCC2)cc1OC	none
C[C@@H]1ON(C)[C@H]2C[C@H]3c4[nH]c5cccc(-c6ccccc6F)c5c4CCN3C(=O)[C@@H]12	none (no result: procasp7 counter, bovine MsrA act, procasp3 activ)
CCOC(=O)c1nn(-c2ccc(F)cc2)c(=O)c2c(N)scc12	none
C[C@@H]1ON(C)[C@H]2C[C@H]3c4cc(-c5ccc(F)cc5)ccc4CCN3C[C@@H]12	none (no result: procasp7 counter, bovine MsrA act, procasp3 activ)
COC(=O)[C@]12C[C@H](CC(=O)NCCC(C)C)C(=O)N(Cc3ccc4c(c3)OCO4)C1=C[C@H](C(C)(C)C)O[C@@H]2C	none (no result: procasp7 counter, bovine MsrA act, procasp3 activ)
O=C(NCSc1ccnc(SCNC(=O)c2ccccc2)n1)c1ccccc1	bovine MsrA act 11.2 | MsrA act confirm inactive
CCOc1ccc(S(=O)(=O)N2CCCC(C(=O)NCc3cccnc3)C2)cc1 (stereo not given)	bovine MsrA act 8.9 | MsrA act confirm inactive
O=C(/C=C/c1ccccc1)C1=C(O)C(=O)N(CCO)C1c1ccccc1[N+](=O)[O-] (stereo not given)	none
CC1(C)CC(=O)C2=C(C1)Nc1ccccc1NC2c1ccc(F)cc1 (stereo not given)	none
COc1ccccc1NC(=O)CN(c1ccccc1)S(=O)(=O)c1ccccc1	none
CC(=O)N1CCc2cc(N=NC3=C(O)CCCC3=O)ccc21	bovine MsrA act 8.7 | MsrA act confirm inactive
Cc1ccc(-n2[nH]c(C)c(C=Nc3ccc4[nH]c(=O)[nH]c4c3)c2=O)cc1	bovine MsrA act 7.8 | MsrA act confirm inactive
O=c1oc2ccc(C#CC3(O)CCCCC3)cc2cc1-n1cc(C2(O)CCCCC2)nn1	bovine MsrA act 8.6 | MsrA act confirm inactive
O=C(N[C@H](C(=O)N1CCC[C@H]1C(=O)NCCc1ccccc1Cl)c1ccccc1)c1ccco1	none (no result: procasp7 counter, bovine MsrA act, procasp3 activ)
CC(C)NC(=O)N(C)C[C@@H]1OCc2cn(nn2)CCCC(=O)N([C@H](C)CO)C[C@H]1C	bovine MsrA act 13 (no result: procasp7 counter, procasp3 activ) | MsrA act confirm inactive
CN(Cc1cnn(C)c1)Cc1nc(COc2ccccc2)no1	none
COc1ccc(C2CC(c3cccs3)=Nc3ccccc3S2)cc1 (stereo not given)	bovine MsrA act 10 | MsrA act confirm inactive
COC(=O)c1sccc1NC(=O)CSc1ccccc1NS(=O)(=O)c1ccccc1Cl	bovine MsrA act 8.3 | MsrA act confirm inactive
CSc1cccc(N2C(=O)C3CCCN3C2=S)c1 (stereo not given)	bovine MsrA act 8.1 | MsrA act confirm inactive
CCOC(=O)Cn1nc(-c2ccccc2)ccc1=O	none
COC(=O)C1=C(C)N(Cc2ccccc2C(F)(F)F)C(=NCC2CC2)NC1c1cccc(F)c1 (stereo not given)	none (no result: procasp7 counter, bovine MsrA act, procasp3 activ)
Cc1cc(Cl)ccc1OCc1n[nH]c(=S)n1C1CCCCC1	bovine MsrA act 8.6 | MsrA act confirm inactive
CC(C)N(C#N)c1nc(N2CCOCC2)nc(N2CCOCC2)n1	bovine MsrA act 17 | MsrA act confirm inactive
Cc1cc(NC(=O)CCSc2nc(-c3ccco3)cc(C(F)(F)F)n2)n(-c2ccccc2)n1	bovine MsrA act 18 | MsrA act confirm inactive
O=C(N/C(=C\c1cn(-c2ccccc2)nc1-c1ccccc1)C(=O)N1CCOCC1)c1ccccc1	none (no result: bovine MsrA act, MsrA inhibitor)
COc1cc(NC(=O)CSCc2ccccc2)c(C(=O)O)cc1OC	bovine MsrA act 10.0 | MsrA act confirm inactive
C=CC(=O)NC1CCCCN(C)C1=O (stereo not given)	none (no result: procasp7 counter, bovine MsrA act, procasp3 activ)
COc1ccc(/C=N/NC(=O)c2cc(OC)c(OC)c(OC)c2)cc1CN1CCc2cc(OC)c(OC)cc2C1C (stereo not given)	none
COc1cccc(OC)c1OCCOc1ccc(C(=O)c2ccccc2)cc1	bovine MsrA act 18 | MsrA act confirm inactive
CC(C)(C)c1cccc(N/C(=C\C(=O)c2ccccc2)c2ccccc2)c1	none (no result: procasp7 counter, bovine MsrA act, procasp3 activ)
O=C(NCCNC(=O)c1ccc(-c2ccc(Cl)c(Cl)c2)o1)c1cnccn1	bovine MsrA act 10 | MsrA act confirm inactive
CCNC(=O)OC[C@H]1O[C@H](C#Cc2ccc(C(C)(C)C)cc2)C=C[C@H]1OC(C)=O	none (no result: procasp7 counter, bovine MsrA act, procasp3 activ)
O=C1c2ccccc2C(=O)c2c(/C=C/N3CCCCC3)ccnc21	bovine MsrA act 9.7 (no result: procasp7 counter, procasp3 activ) | MsrA act confirm 4.3
CCCCCCCCN1C(=O)[C@@H](CC(=O)N2CCCCC2)C[C@@]2(C(=O)OC)C1=C[C@H](C1CCCC1)O[C@@H]2C	none (no result: procasp7 counter, bovine MsrA act, procasp3 activ)
CC1CCN(CCCNC(=O)c2coc3nc4ccccc4nc23)CC1	bovine MsrA act 9.0 | MsrA act confirm inactive
O=C1NC(Cc2ccccc2)c2nc3cc(F)c(F)cc3c(=O)n2-c2ncccc21 (stereo not given)	bovine MsrA act 9.7 (no result: procasp7 counter, procasp3 activ) | MsrA act confirm inactive
O=C(CSc1ncnc2c1oc1ccccc12)Nc1cccc(C(F)(F)F)c1	bovine MsrA act 8.8 | MsrA act confirm inactive
O=C1CCCC(O)=C1N=Nc1ccc(Cl)c(Cl)c1	none
CC(C)C[C@@H]1COc2cc(N3CCCC3)ccc2S(=O)(=O)N1	none (no result: procasp7 counter, bovine MsrA act, procasp3 activ)
COC(=O)[C@]12C[C@H](CC(=O)N3CCN(C(=O)c4ccco4)CC3)C(=O)N(Cc3ccccc3)C1=C[C@H](C1CCCC1)O[C@@H]2C	none (no result: procasp7 counter, bovine MsrA act, procasp3 activ)
O=C(Cn1sc2ccccc2c1=O)Nc1ccccc1	bovine MsrA act 7.7 (no result: procasp7 counter, procasp3 activ) | MsrA act confirm inactive
COC(=O)N1Cc2ccnnc2CC1c1ccccc1-c1ccc(OC)cc1 (stereo not given)	none (no result: procasp7 counter, bovine MsrA act, procasp3 activ)
O=C(O)C1=NOC(CNC(=O)c2ccccc2Cl)C1 (stereo not given)	bovine MsrA act 11.2 | MsrA act confirm inactive
CN(Cc1ccccc1)C(=O)c1cccc(NC(=O)Cc2ccc(NC(=O)C3CCCN(S(=O)(=O)c4cccc([N+](=O)[O-])c4)C3)cc2)c1 (stereo not given)	none (no result: procasp7 counter, bovine MsrA act, procasp3 activ)
O=C1c2ccccc2/C(=C\c2ccc(O[C@@H]3CCCCO3)cc2)N1c1ccccc1	none (no result: procasp7 counter, bovine MsrA act, procasp3 activ)
COC(=O)C1=C(C)N(Cc2ccc(C(F)(F)F)cc2)C(=NCc2ccccc2C(F)(F)F)NC1c1cccc(Cl)c1 (stereo not given)	none (no result: procasp7 counter, bovine MsrA act, procasp3 activ)

Screening results (PubChem BioAssay)
